Hits are enriched below; roughly 2.4% of the tested compounds scored in any of these assays.
STEP block: STEP (human) phosphatase inhibition; recombinant STEP, OMFP fluorogenic substrate, fluorescence; inhibition, % at 20 µM; actives 0.25% (n = 360,000); AID 588621;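 active = inhibition at 20 µM, scaled per plate between control wells, above about 37%, limit read from the data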
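Assay system: isolated STEP enzyme / Timing: 20 min at room temperature, dark / Doses: 20 µM, 1% DMSO / Technique: fluorescence intensity, excitation 480 nm, emission 540 nm / Reagent: fluorogenic phosphatase substrate OMFP at 25 µM final / Measure: percent inhibition scaled to no-enzyme and uninhibited-enzyme controls, plate-pattern corrected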
NadD inh: blocks S. aureus nicotinate mononucleotide adenylyltransferase; actives 0.78% (n = 360,000); inhibition, % at 20 µM; purified NadD enzyme, colorimetric absorbance read-out; in the data active = inhibition above about 26%
SUMO1 PPI mod: modulators of human SUMO1-mediated protein-protein interactions | P63165 | SUMO1 binding to a labelled peptide, TR-FRET, 1 h | inhibition, % at 20 µM | actives 0.33% (n = 360,000); in the data active = inhibition above about 37%
LMPTP inh: blocks human LMPTP phosphatase; actives 0.22% (n = 360,000); inhibition, % at 20 µM; P24666; recombinant LMPTP-A, OMFP fluorogenic substrate, fluorescence intensity;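 active = compounds that cut the enzyme signal by at least half of the control window in the single-dose screen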
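Test system: LMPTP-A phosphatase enzyme; input: 0.625 nM LMPTP-A final; reagent: OMFP substrate, 400 µM final; compound dosing: 20 µM single dose, 3% DMSO; incubation: 50 min dark incubation at room temperature; measured by: endpoint fluorescence intensity from OMFP dephosphorylation; measure: % inhibition relative to no-enzyme and uninhibited control wells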
DNMT1 inh: blocks human DNA methyltransferase DNMT1; P26358; inhibition (reported as % activation of signal), % at 10 µM; DNMT1 molecular beacon, Hinp1I cleavage, fluorescence; actives 0.83% (n = 360,000); in the data active = inhibition above about 50%
Target sequence (P26358 504-1616 limits assumed): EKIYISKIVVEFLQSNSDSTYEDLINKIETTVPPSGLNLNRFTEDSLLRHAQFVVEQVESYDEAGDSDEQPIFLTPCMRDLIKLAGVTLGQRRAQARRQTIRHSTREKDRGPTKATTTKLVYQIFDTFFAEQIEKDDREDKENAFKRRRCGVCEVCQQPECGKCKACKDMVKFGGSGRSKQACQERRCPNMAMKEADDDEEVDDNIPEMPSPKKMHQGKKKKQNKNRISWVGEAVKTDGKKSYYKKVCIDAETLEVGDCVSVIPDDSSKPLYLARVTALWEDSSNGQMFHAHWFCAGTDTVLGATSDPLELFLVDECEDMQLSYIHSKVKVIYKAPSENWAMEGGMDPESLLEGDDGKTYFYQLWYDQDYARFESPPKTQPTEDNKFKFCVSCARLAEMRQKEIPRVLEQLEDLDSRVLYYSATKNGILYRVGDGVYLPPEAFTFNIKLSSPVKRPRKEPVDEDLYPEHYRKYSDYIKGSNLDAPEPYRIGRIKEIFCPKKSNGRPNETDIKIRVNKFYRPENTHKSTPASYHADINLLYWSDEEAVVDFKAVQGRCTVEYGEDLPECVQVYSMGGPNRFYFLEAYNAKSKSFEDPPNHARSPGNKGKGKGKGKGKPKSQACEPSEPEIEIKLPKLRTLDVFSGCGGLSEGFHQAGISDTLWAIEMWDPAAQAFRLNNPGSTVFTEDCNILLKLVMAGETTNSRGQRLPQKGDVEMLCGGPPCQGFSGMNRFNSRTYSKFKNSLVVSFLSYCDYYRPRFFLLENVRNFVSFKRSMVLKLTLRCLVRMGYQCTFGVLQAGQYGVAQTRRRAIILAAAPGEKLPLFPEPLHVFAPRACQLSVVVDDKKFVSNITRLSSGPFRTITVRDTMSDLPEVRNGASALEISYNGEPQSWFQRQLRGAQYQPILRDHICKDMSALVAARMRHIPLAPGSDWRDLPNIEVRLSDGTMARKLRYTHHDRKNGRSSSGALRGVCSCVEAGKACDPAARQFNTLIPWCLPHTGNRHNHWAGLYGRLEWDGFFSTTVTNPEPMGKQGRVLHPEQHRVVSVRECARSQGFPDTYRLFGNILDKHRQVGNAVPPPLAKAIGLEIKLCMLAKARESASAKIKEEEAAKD
Scp1 inh: blocks human Scp-1 phosphatase activity | inhibition, % at 20 µM | actives 0.88% (n = 340,000) | AID 493091 | Q9GZU7 | Recombinant Scp1, phosphopeptide, malachite green phosphate absorbance;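 active = inhibition above about 50% at 20 µM, limit read from the data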
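Test system: SCP-1 catalytic domain; Buffer or medium: Acidic Tris acetate buffer with magnesium and detergent; Also added: Phosphorylated 17-residue peptide substrate; Compound: single 20 µM dose, 1% DMSO; Schedule: enzyme reaction 45 min at room temperature, colour 5 min, stabilisation 30 min; Signal: Phosphate-binding colour reagent, absorbance read at 630 nm.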
NadD inh conf: NadD (S. aureus) inhibition, single concentration confirmation. shares compounds with NadD inh. purified S. aureus NadD, colorimetric enzyme assay. inhibition, % at 20 µM. actives 13% (n = 2,000). AID 624309; in the data active = inhibition mostly above about 42%, no sharp cut-off; inactive = mostly below about 42%
A number is an active result; – = inactive; · = no result given.

SMILES	STEP block	NadD inh	SUMO1 PPI mod	LMPTP inh	DNMT1 inh	Scp1 inh	NadD inh conf
Cc1ccc(-n2nc3c(c2NC(=O)c2cccs2)CSC3)cc1	–	56	–	–	–	–	77
COc1cc(OC)cc(C(=O)Oc2ccc(/C=N/Nc3nc4ccccc4s3)cc2OC)c1	–	37	–	–	–	–	–
CCOc1ccc(NC(=O)c2ccc(F)cc2F)cc1	–	–	–	–	–	–	·
Cc1cccc2c3nc4ccccc4nc3n(C)c12	–	–	–	–	–	–	·
CCOC(=O)c1sc(NC(=O)c2cccc(S(=O)(=O)N3CCc4ccccc43)c2)c(C#N)c1C	–	36	–	–	–	–	–
COc1ccc(-c2cc(C(=O)NNC(=S)NC(=O)c3c(-c4ccccc4)noc3C)[nH]n2)cc1	–	42.5	–	–	–	–	52.5
COc1ccc(OCC(=O)Nc2ccc(N3CCCCC3)cc2)cc1	–	–	–	–	–	–	·
Cc1ccc(-n2[nH]c(C)c(C=Nc3ccc(S(=O)(=O)Nc4nccs4)cc3)c2=O)cc1C	–	41.8	–	–	–	–	51.8
O=C(Nc1c2c(nn1-c1ccc(F)cc1)CSC2)c1ccc(S(=O)(=O)N2CCOCC2)cc1	–	41.8	–	–	–	–	–
Cc1cccc(N(CC(=O)NC2CCCC2)C(=O)c2nsc(Cl)c2Cl)c1C	–	–	–	–	–	–	·
Cc1cc(NS(=O)(=O)c2ccc(Nc3nc(-c4ccc(C)c(C)c4)cs3)cc2)no1	–	–	–	–	–	–	·
COCCn1c(SCc2nc3scc(-c4ccc(Cl)cc4)c3c(=O)[nH]2)nnc1-c1cccc(C)c1	–	33	–	–	–	–	–
COc1ccc2c(Cl)c(C(=O)NCCCn3ccnc3)sc2c1Cl	–	36	–	–	–	–	–
O=C(Nc1cccc2nsnc12)c1ccc(-c2cccc(Cl)c2)o1	–	45.3	–	–	–	–	–
O=c1nc2s/c(=C\c3ccc(-c4ccccc4[N+](=O)[O-])o3)c(=O)n2nc1-c1ccccc1	–	35.7	–	–	–	–	–
Cc1ccc([N+](=O)[O-])cc1S(=O)(=O)Nc1ccc(-c2ccc(N3CCCC3)nn2)cc1	–	38	–	–	–	–	–
N#Cc1cc2cc3c(cc2nc1N1CCCCC1)OCCO3	–	–	–	–	–	–	·
O=C1Nc2ccccc2N=C(c2ccc3c(c2)OCO3)C1N(C(=O)c1ccc2ccccc2c1)C1CC1 (stereo unspecified)	–	35	–	–	–	·	–
CCN(CC)C(=O)c1ccccc1NC(=O)c1ccccc1C	–	–	–	–	–	–	·
Cc1ccc(-c2n[nH]c(=S)n2/N=C/C=C/c2ccccc2[N+](=O)[O-])cc1	–	35	–	–	–	–	–
C#CCN(C[C@H]1[C@H](OC(=O)NCc2ccccc2F)[C@H](OC(=O)NCc2ccccc2F)C[C@H]2C(=O)N(c3ccccc3)C(=O)[C@@H]12)S(=O)(=O)c1ccc(C)cc1	–	30	–	–	–	·	–
O=C(CCn1c2c(c3ccccc31)CCCC2)NNC(=O)c1ccccc1[N+](=O)[O-]	–	–	–	–	–	–	·
C/C(CC(=O)NCc1ccco1)=N\NC(=O)Cc1ccccc1	–	–	–	–	–	–	·
O=C(N/N=C/c1ccc(OCc2ccccc2)cc1)c1ccncc1	–	–	–	–	–	–	·
COc1ccccc1Nc1ncc(-c2cccs2)s1	–	40	–	–	–	–	–
SMILES	STEP block	NadD inh	SUMO1 PPI mod	LMPTP inh	DNMT1 inh	Scp1 inh	NadD inh conf
COc1cc(/C=C(\C#N)c2nc(-c3cc4ccccc4oc3=O)cs2)ccc1O	–	50	–	–	–	–	–
O=C(Cn1nc(-c2ccccc2)ccc1=O)Nc1ccc(N2CCN(C(=O)c3cccs3)CC2)cc1	–	29.1	–	–	–	–	–
O=C1[C@H]2[C@@H](c3ccc(Cl)cc3)N3C(=O)N(c4cccc(Br)c4)C(=O)[C@@]3(Cc3ccc(Cl)cc3)[C@H]2C(=O)N1C1CCCCC1	–	32	–	–	–	–	–
COc1ccccc1CNC(=O)COC(=O)c1cnccn1	–	–	–	–	–	–	·
COc1ccc(-c2[nH]ncc2CN(C)C(C)c2ccon2)c(OC)c1 (stereo unspecified)	–	–	–	–	–	–	·
Cc1ccc(/C=C/C(=O)N2CC(=O)Nc3ccccc32)o1	–	–	–	–	–	–	·
Cc1cc2oc(=O)cc(CN3CCc4ccccc43)c2cc1Cl	–	32	–	–	–	–	–
O=C1CC(N(O)c2ccccc2)C(=O)N1c1cc(Cl)cc(Cl)c1 (stereo unspecified)	–	–	–	–	–	–	·
CCn1c(SCC(=O)Nc2sc3c(c2C#N)CCCC3)nnc1-c1ccco1	–	–	–	–	–	–	·
CCOc1ccc(C(Nc2cccnc2)c2cc(Cl)c3cccnc3c2O)cc1 (stereo unspecified)	–	–	–	–	–	–	·
O=[N+]([O-])c1cc(S(=O)(=O)Nc2ccc(Cl)cc2)ccc1N/N=C/c1ccncc1	–	47	–	–	–	–	–
O=C1CCCC2=C1C1(CCCC1)N=C(Nc1nc3cc(-c4ccccc4)ccc3o1)N2	–	39.6	–	–	–	·	–
COc1ccc(CCNC(=O)c2cc3c(=O)n4ccccc4nc3n(Cc3ccco3)c2=N)cc1OC	–	–	–	–	–	–	·
COc1ccc(N/C=C2\C(=O)CCc3c2oc2cc(Cl)c(O)c(Cl)c32)cc1	–	44	–	–	–	–	–
Cc1nc(SCc2nc3ccc([N+](=O)[O-])cc3[nH]2)c2oc3ccccc3c2n1	–	33	–	–	–	–	–
O=C(COC(=O)c1ccc([N+](=O)[O-])s1)Nc1ccc(Cl)cn1	–	–	–	–	–	–	·
C[C@@H]1CCCCO[C@H](CN(C)C(=O)Nc2ccc(C(F)(F)F)cc2)[C@@H](C)CN([C@H](C)CO)C(=O)c2cc(NC(=O)c3ccncc3)ccc2O1	–	35	–	–	–	·	–
N#Cc1cccnc1N1CCN(C(=O)c2cccc3c2C(=O)c2ccc(Cl)cc2S3(=O)=O)CC1	–	–	–	–	–	–	·
Nc1ncnc2c1ncn2[C@@H]1O[C@H](C(=O)N(CCC2=CCCCC2)CC2CC2)[C@@H](O)[C@H]1O	–	–	–	–	–	·	·
Cc1ccc(S(=O)(=O)/C(C#N)=C/c2c(N3CCN(Cc4ccccc4)CC3)nc3ccccn3c2=O)cc1	–	47	–	–	–	–	–
O=[N+]([O-])c1ccc(S(=O)(=O)Nc2ccc(-c3ccc(N4CCCC4)nn3)cc2)cc1	–	–	–	–	–	–	·

Screens (PubChem BioAssay)
